Reference: ChEMBL document CHEMBL3393056, “Identification of nicotinamide phosphoribosyltransferase (NAMPT) inhibitors with no evidence of CYP3A4 time-dependent inhibition and improved aqueous solubility” (Bioorg Med Chem Lett, 2015)

Legend:
[1] = Half life in rat at 1 mg/kg, iv; format: ADME, organism-based; set-up: dose 1 mg/kg, route intravenous; details: in vivo
How it was run: (§1)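 Male Sprague Dawley rats and male beagle dogs were dosed IV at 1 mg/kg or orally at 5 mg/kg. Plasma concentration–time profiles were followed. Each time point is the mean from three separate animals.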

[2] = Volume of distribution at steady state in rat at 1 mg/kg, iv; format: ADME, organism-based; set-up: dose 1 mg/kg, route intravenous; details: in vivo, read-out: Vdss; how it was run: as §1
[3] = Oral bioavailability in rat at 5 mg/kg; format: ADME, organism-based; details: in vivo; how it was run: as §1
[4] = Cmax in rat at 5 mg/kg, po; format: ADME, organism-based; set-up: dose 5 mg/kg, route oral; details: in vivo; how it was run: as §1
[5] = Clearance in rat at 1 mg/kg, iv; format: ADME, organism-based; set-up: dose 1 mg/kg, route intravenous; details: in vivo; how it was run: as §1
[6] = AUC in rat at 5 mg/kg, po; format: ADME, organism-based; set-up: dose 5 mg/kg, route oral; details: plasma; how it was run: as §1
[7] = Cmax in dog at 5 mg/kg, po; format: ADME, organism-based, Canis lupus familiaris; set-up: dose 5 mg/kg, route oral; details: in vivo; how it was run: as §1
[8] = AUC in dog at 5 mg/kg, po; format: ADME, organism-based, Canis lupus familiaris; set-up: dose 5 mg/kg, route oral; details: plasma; how it was run: as §1
[9] = Clearance in dog at 1 mg/kg, iv; format: ADME, organism-based, Canis lupus familiaris; set-up: dose 1 mg/kg, route intravenous; details: in vivo; how it was run: as §1
[10] = Volume of distribution at steady state in dog at 1 mg/kg, iv; format: ADME, organism-based, Canis lupus familiaris; set-up: dose 1 mg/kg, route intravenous; details: in vivo, read-out: Vdss; how it was run: as §1
[11] = Half life in dog at 1 mg/kg, iv; format: ADME, organism-based, Canis lupus familiaris; set-up: dose 1 mg/kg, route intravenous; details: in vivo; how it was run: as §1
[12] = Oral bioavailability in dog at 5 mg/kg; format: ADME, organism-based, Canis lupus familiaris; details: in vivo; how it was run: as §1

| Compound | half-life [1] | Vd [2] | bioavailability [3] | Cmax [4] | clearance [5] | AUC [6] | Cmax [7] | AUC [8] | clearance [9] | Vd [10] | half-life [11] | bioavailability [12] |
| --- | --- | --- | --- | --- | --- | --- | --- | --- | --- | --- | --- | --- |
| CC(C)CN1CCC([S@](=O)c2ccc(CNC(=O)c3cc4ccncc4o3)cc2)CC1 | 0.93 h | 17 L/kg | 31% | 70 nM | 225 mL/min/kg | 0.27 µM·h |  |  |  |  |  |  |
| O=C(NCc1ccc(S(=O)(=O)c2cc(F)cc(F)c2)cn1)c1cc2ccncc2o1 | 1 h | 2 L/kg | 61% | 1000 nM | 40 mL/min/kg | 3.3 µM·h | 4700 nM | 33 µM·h | 6.7 mL/min/kg | 1.6 L/kg | 4.7 h | 115% |
| O=C(NCc1ccc([S@@](=O)c2cc(F)cc(F)c2)cn1)c1cc2ccncc2o1 | 0.6 h | 3 L/kg | 62% | 1000 nM | 105 mL/min/kg | 1.2 µM·h |  |  |  |  |  |  |
| CC(C)n1cc(S(=O)(=O)c2ccc(CNC(=O)c3cc4ccncc4o3)nc2)cn1 | 2.3 h | 3.2 L/kg | 74% | 1500 nM | 55 mL/min/kg | 3 µM·h | 8600 nM | 28 µM·h | 9.8 mL/min/kg | 1 L/kg | 1.5 h | 141% |
